Data reported in PubChem BioAssay AID624015 (Broad Institute, 2012).

Target: Scavenger receptor class B member 1 (Mus musculus) (UniProt Q61009)
Assay: SR-BI C384S cholesterol efflux blockers – cell-based, ldlA CHO C384S mutant, [3H]cholesterol, powder samples, set 2, mechanism study for SR-BI HDL uptake inhibitor project, dose response (AID 624015)
Conditions: [3H]cholesterol efflux to HDL
Outline: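 Assay system: Cys384S SR-BI mutant ldlA CHO cells; buffer or medium: HEPES pH 7.4 buffered medium, FAF-BSA equilibrated; doses: 0.5% DMSO vehicle; schedule: 1 h compound pre-incubation, then 2 h HDL efflux, 37 °C; technique: liquid scintillation counting of medium and Triton X-100 cell lysate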

Sequence of Scavenger receptor class B member 1 (Mus musculus) (Q61009 whole entry, looked up): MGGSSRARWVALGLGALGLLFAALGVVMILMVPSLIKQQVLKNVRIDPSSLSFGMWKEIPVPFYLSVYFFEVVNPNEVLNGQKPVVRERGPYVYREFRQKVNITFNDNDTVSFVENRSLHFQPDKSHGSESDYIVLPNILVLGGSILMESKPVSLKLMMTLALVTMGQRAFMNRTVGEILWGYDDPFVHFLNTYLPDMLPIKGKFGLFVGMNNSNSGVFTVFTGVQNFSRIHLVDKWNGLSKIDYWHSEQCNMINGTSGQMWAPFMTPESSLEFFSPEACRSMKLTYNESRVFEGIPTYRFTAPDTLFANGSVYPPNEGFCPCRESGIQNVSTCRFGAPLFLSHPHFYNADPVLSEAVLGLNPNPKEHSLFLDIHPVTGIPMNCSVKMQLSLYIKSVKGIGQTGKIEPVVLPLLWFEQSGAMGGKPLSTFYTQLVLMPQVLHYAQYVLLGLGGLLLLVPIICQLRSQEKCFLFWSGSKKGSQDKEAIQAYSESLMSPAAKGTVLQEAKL

CC(C)NC(=O)Nc1ccc2c(c1)C(=O)N([C@H](C)CO)C[C@@H](C)[C@H](CN(C)S(=O)(=O)c1ccc(Cl)cc1)O2
AC50: 250 nM
